For 64 molecules, activation results are on record in PubChem BioAssay AID504383 (The Scripps Research Institute Molecular Screening Center, 2011).

Structures are written as SMILES. In all, about 2,500 compounds went through this assay and about 1,200 (48%) were called active.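 How the source made its calls: active means mean activation above the low control average plus 3 SD, as set in the primary screen (cut at about 12% in these data); inactive means the rest.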 So high a share suggests a set chosen from earlier hits. Some of the results follow.

The assay addresses Troponin I, cardiac muscle (Homo sapiens) + Troponin T, cardiac muscle (Homo sapiens) + Troponin C, slow skeletal and cardiac muscles (Homo sapiens) (UniProt P19429+P45379+P63316). Nature of the assay: calcium sensitizers of cardiac thin filaments – biochemical, IANBD-TnC fluorescence, triplicate, confirmation (AID 504383).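 Further: 0% = DMSO at 0.472 mM calcium and 100% = DMSO at 2.9 mM calcium.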 As to conditions: IANBD-labeled cardiac RTF, Ca2+ sensitivity fluorescence; at 7.2 µM; stronger effect = higher value; scaled from EC20 to saturating calcium; tested at EC20 calcium, 0.472 mM. The gist of the method: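 Assay system: labelled regulated thin filament protein complex; schedule: 15 min compound incubation with filaments at 25 °C; benchmarks: low control EC20 calcium, high control EC100 calcium; reagent: Ca2+ 0.472 mM, EC20 level; doses: one dose, 7.2 µM nominal; evaluation: fluorescence gain scaled between EC20 and EC100 calcium controls; signal: filament fluorescence intensity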
Take `COc1ccc2nc3ccccc3nc2c1NC(=O)c1ccc(Cl)cc1Cl`: the activation was 6.58% (inactive).

In the case of `COc1ccc2[nH]c(C(=O)N3CCC(Cc4ccccc4)CC3)cc2c1`, the activation is 13.6% (active).

With `O=C(CCN1C(=O)/C(=C/c2ccccc2)SC1=S)NNC(=O)c1cccnc1`, the activation is 6.78% (inactive).

Turning to `CN(C)c1ccc(/C=C/C(=O)c2ccccc2O)cc1`, the activation is 6.07% (inactive).

For the molecule `CCOc1c2ccc(C(=O)NCc3ccc(C)cc3)cc2nn1CCOC`, the activation was 0.03% (inactive).

For `O=[n+]1c2c(n([O-])c3cc(F)c(N4CCCC4)cc31)CCC2`, the activation was 92% (active).

Take `O=[N+]([O-])c1ccc(/C=C/C2=NN(c3ccccc3)C(c3ccco3)C2)cc1` (centres undefined): the activation was 31.7% (active).

As to `CCc1ccc(C(C)NC(=O)c2ncn[nH]2)cc1` (centres undefined), the activation was 17.2% (active).

Take `O=C1CSC(=S)N1c1ccc(O)cc1`: the activation was 4.53% (inactive).

With `C=CCn1c(O)c(CN2CCN(Cc3ccccc3)CC2)c(C)c(C#N)c1=O`, the activation is 3.99% (inactive).

As for `COc1ccc(Cn2nnc3ccccc32)cc1`, the activation was 8.45% (inactive).

For the molecule `CCOC(=O)c1cc(C#N)c(SCC(=O)c2cc(C#N)c(SC)nc2C)[nH]c1=O`, the activation is 15.6% (active).

Consider `CNC(=O)N(O)C1N(C)C(=O)N(CC(=O)OC)C1(C)C` (centres undefined), for which the activation was 55.3% (active).

Regarding `C(=N\Nc1nnnn1-c1ccccc1)/c1ccncc1`, the activation was 6.05% (inactive).

Turning to `COC(=O)c1cc(-c2cccc(OC)c2)n[nH]1`, the activation was 16.6% (active).

In the case of `CCOc1ccc(NC(=S)c2ccncc2)cc1`, the activation is 6.9% (inactive).

For `CSc1c(CC(=O)NCCO)n(C)c2ccccc12`, the activation was 23.2% (active).

As for `O=S(=O)(Nc1nc2ccccc2nc1N1CCN(c2ccccn2)CC1)c1ccc(Cl)cc1`, the activation is 0.27% (inactive).

As for `CCOC(=O)c1cc2n(c1N)-c1ccccc1C2=O`, the activation is 71.8% (active).

`Cc1cc(N/C=C\c2nnnn2-c2ccc(F)cc2)no1`: the activation was 979% (active).

As for `CCOc1ccc(-n2c(SCC(=O)Nc3ccc(OC)cc3OC)nc3c(c2=O)SCC3)cc1`, the activation was 13.3% (active).

In the case of `COc1ccc(N2C(=O)c3cccc4c(N(C)CCO)ccc(c34)C2=O)cc1`, the activation is 4.11% (inactive).

Turning to `COC(=O)Cn1cc(/C=C/c2cc[n+](C)cc2)c2ccccc21`, the activation is 16.8% (active).

Regarding `O=C(Nc1ccccc1)C1=C[C@H](c2ccc3c(c2)OCO3)C[C@H](OCCCCO)O1`, the activation was 13% (active).

For the molecule `COc1ccc(OC)c(/C=C2\N=C(c3ccccc3)OC2=O)c1`, the activation was 33.8% (active).

`Brc1ccc(C2=CC(c3cccs3)n3ncnc3N2)cc1` (centres undefined): the activation is 8.78% (inactive).

Turning to `CCOC(=O)C(C(=O)Nc1cccc(C)n1)C1CCCCC1` (centres undefined), the activation was 7.01% (inactive).

`CCOC(=O)Cc1csc(CC(N)=O)n1`: the activation was 4.59% (inactive).

For the molecule `O=c1oc2c(CN3CCCCC3)c(O)ccc2cc1-c1nc2ccccc2[nH]1`, the activation is 224% (active).

With `COC(=O)[C@H](C)NC(=O)c1cc2c(cn1)[nH]c1ccccc12`, the activation is 10.7% (inactive).

Regarding `Cc1ccc(/C=C2\Oc3c(ccc(O)c3CN3CCN(CCO)CC3)C2=O)cc1`, the activation was 34.7% (active).

As for `COc1ccc2nc3ccccc3[n+]([O-])c2c1`, the activation was 13.1% (active).

For the molecule `COC(=O)c1ccc(S(=O)(=O)N(CCO)Cc2ccccc2)n1C`, the activation was 6.61% (inactive).

For `COc1ccc(OC(C)C(=O)Nc2cccc(OC)c2)cc1` (centres undefined), the activation was 7.49% (inactive).

Consider `CCOC(=O)c1sc2nc(C)nc(SCC(=O)NC3CCS(=O)(=O)C3)c2c1C` (centres undefined), for which the activation was 32.3% (active).

`Cc1cc(/C=C2/NC(=O)N(Cc3ccccc3F)C2=O)c(C)n1C`: the activation was 25.1% (active).

Turning to `CN1C(=CC=C2C=C(I)C(=O)C(I)=C2)C(C)(C)c2ccccc21`, the activation is 4.78% (inactive).

In the case of `Cc1ccc(NC(=O)O/N=C/c2ccc(F)cc2)cc1`, the activation was 8.78% (inactive).

Turning to `Cc1ccc(N=Nc2c(O)[nH]c3ccc(F)cc23)cc1`, the activation is 20.6% (active).

As to `COc1ccc(CNc2nn[nH]n2)cc1OC`, the activation was 18.4% (active).

With `CCOC(=O)c1[nH]c2ccc(OCC)cc2c1CCCN1C(=O)c2ccccc2C1=O`, the activation was 156% (active).

On to `COC1C(CO)OC(n2c3c(Cl)cccc3c3c4c(c5c6cccc(Cl)c6[nH]c5c32)C(=O)NC4=O)C(O)C1O` (centres undefined), for which the activation was 2.74% (inactive).

For `N#C/C(=C/c1ccc(N2CCOCC2)o1)c1ccc(Cl)cc1`, the activation is 9.77% (inactive).

Regarding `C#CCOCCOCCOCCNc1nc(N2CCN(C(=O)CCCCCCCCCCNC(=O)[C@@H](CCSC)n3cc(CCO)nn3)CC2)nc(N2CCN(C(=O)CCCCCCCCCCNC(=O)[C@H](CCSC)n3cc(CCO)nn3)CC2)n1`, the activation is 3.03% (inactive).

`O=C(NCC(=O)N1CCN(c2ncccn2)CC1)c1ccccc1OC(F)F`: the activation is 0.94% (inactive).

Turning to `Cc1cccc(C)c1OCC(C)N` (centres undefined), the activation was 15.2% (active).

In the case of `COC(=O)CCC(=O)OC1(C)C(=O)C2=CN(Cc3ccc(OC)cc3)C(c3ccc(OC)cc3)=CC2=C(Br)C1=O` (centres undefined), the activation was 6% (inactive).

`C[C@H](CO)N1C[C@H](C)[C@@H](CN(C)Cc2ccc(Oc3ccccc3)cc2)Oc2c(NC(=O)C3CC3)cccc2C1=O`: the activation was 47.7% (active).

Regarding `COC(=O)C1=COC(C)C2CN3CCc4c([nH]c5cc(OC)c(OC)cc45)C3CC12` (centres undefined), the activation was 15.2% (active).

For the molecule `CCCN1C(=O)S/C(=C/c2ccc(N3CCOCC3)o2)C1=O`, the activation was 94.3% (active).

Regarding `CCOc1ccc(Cn2c3ccc(OC)cc3c3nc4ccccc4nc32)cc1`, the activation was 81.5% (active).

As for `O=C1CCC(=O)N1CC(O)COc1ccccc1` (centres undefined), the activation was 255% (active).

With `O=c1[nH]c2ccccc2nc1/C=C(\O)c1cccs1`, the activation was 11.4% (inactive).

On to `COc1c(Cl)ccc(Cl)c1C(=O)NCc1ccco1`, for which the activation was 8.15% (inactive).

Take `CCN(CC)c1ccc(/C=c2\sc3nnc(-c4ccccc4Cl)n3c2=O)cc1`: the activation is 72.8% (active).

With `Cc1ccc(NC(=O)/C(C#N)=C/c2ccc(C)s2)c(C)c1`, the activation is -3.42% (inactive).

For `CN1CC[C@@H]2C(=O)N3CCc4ccc(Br)cc4[C@@H]3C[C@@H]21`, the activation was 10.5% (inactive).

For `O=c1[nH]c2ccccc2nc1/C=C/c1ccc(F)cc1`, the activation was 9.41% (inactive).

With `Cc1c(/C=N/O)c2ccccn2c1C=O`, the activation is 8.72% (inactive).

Take `Cc1onc(-c2c(F)cccc2Cl)c1C(N)=S`: the activation was 25.8% (active).

Consider `Cc1cccc(C)c1NC(=O)CNC(=O)Cc1ccc(Br)cc1`, for which the activation is 10.9% (inactive).

For `CCN(CC)S(=O)(=O)c1ccc2c(c1)nc(CCC(=O)Nc1ccc3c(c1)OCO3)n2C`, the activation was 8.98% (inactive).

As to `CCCNC(=O)C12CCC(C)(C(=O)C1Br)C2(C)C` (centres undefined), the activation was 12.4% (active).

On to `Cc1ccc(/C=C2/NC(=O)N(Cc3ccccc3)C2=O)s1`, for which the activation is 2.28% (inactive).
